Experimental data from ChEMBL document CHEMBL1136237, “2-piperidin-4-yl-benzimidazoles with broad spectrum antibacterial activities” (2003).
Converted amounts (≈) assume the structure as drawn.

What was measured:
Enterococcus hirae = test: Antibacterial activity determined against gram-positive Enterococcus hirae 29212; type: functional
In short: (§1)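 Broth microdilution: an overnight-culture bacterial suspension was added to compound in 2.5% DMSO in water, giving a final inoculum of about 10^2–10^3 CFU/well. Plates were incubated 20–24 h at 37 °C, and growth relative to a no-compound control was read as A595. MIC was given as a range: complete inhibition at the upper concentration, viable cells at the lower.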

Klebsiella pneumoniae = test: Antibacterial activity determined against gram-negativeK. pneumoniae 13383; type: functional; in short: as §1
Enterococcus faecalis [1] = test: Antibacterial activity determined against Enterococcus faecalis ATCC 4200; type: functional; in short: as §1
Proteus vulgaris = test: Antibacterial activity determined against gram-negativeP. vulgaris 8427; type: functional; in short: as §1
Candida albicans [2] = test: Antifungal activity determined against Candida albicans 10231; type: functional
In short: as §1, with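 “Candida albicans:” for “Broth microdilution:”, “yeast” for “bacterial”, “40–48” for “20–24”, “25” for “37”, “versus” for “relative to”, “higher” for “upper”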

Enterococcus faecalis [3] = test: Antibacterial activity determined against Enterococcus faecalis ATCC 11823; type: functional; in short: as §1
Enterococcus faecium [4] = test: Antibacterial activity determined against Enterococcus faecium ATCC 6569; type: functional; in short: as §1
Pseudomonas aeruginosa = test: Antibacterial activity determined against gram-negativeP. aeruginosa 25416; type: functional; in short: as §1
Staphylococcus aureus [5] = test: Antibacterial activity determined against Staphylococcus aureus; type: functional; in short: as §1
Enterococcus faecium [6] = test: Antibacterial activity determined against Enterococcus faecium ATCC 882; type: functional; in short: as §1
Streptococcus pyogenes = test: Antibacterial activity determined against gram-positive Streptococcus pyogenes 49399; type: functional; in short: as §1
Enterococcus faecalis [7] = test: Antibacterial activity determined against Enterococcus faecalis ATCC 49757; type: functional; in short: as §1
Escherichia coli [8] = test: Antibacterial activity determined against Escherichia coli; type: functional; in short: as §1
Staphylococcus aureus [9] = test: Antibacterial activity determined against gram-positive Staphylococcus aureus 13709; type: functional; in short: as §1
Streptococcus pneumoniae = test: Antibacterial activity determined against gram-positive Streptococcus pneumoniae 6303; type: functional; in short: as §1
[10] = Inhibition of bacterial transcription/translation
Enterococcus faecalis [11] = test: Antibacterial activity determined against Enterococcus faecalis ATCC 23241; type: functional; in short: as §1
Enterococcus faecalis [12] = test: Antibacterial activity determined against Enterococcus faecalis ATCC 828; type: functional; in short: as §1
Escherichia coli [13] = test: Antibacterial activity determined against gram-negativeE. coli 25922; type: functional; in short: as §1
Enterococcus faecalis [14] = test: Anti-bacterial activity determined against Enterococcus faecalis ATCC 49757; type: functional; in short: as §1
Candida albicans [15] = test: Antibacterial activity determined against Candida albicans 10231; type: functional
In short: as §1, with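 “Candida albicans:” for “Broth microdilution:”, “yeast” for “bacterial”, “40–48” for “20–24”, “25” for “37”, “versus” for “relative to”, “higher” for “upper”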

| SMILES | MIC (Enterococcus hirae) | MIC (Klebsiella pneumoniae) | MIC (Enterococcus faecalis [1]) | MIC (Proteus vulgaris) | MIC (Candida albicans [2]) | MIC (Enterococcus faecalis [3]) | MIC (Enterococcus faecium [4]) | MIC (Pseudomonas aeruginosa) | MIC (Staphylococcus aureus [5]) | MIC (Enterococcus faecium [6]) | MIC (Streptococcus pyogenes) | MIC (Enterococcus faecalis [7]) | MIC (Escherichia coli [8]) | MIC (Staphylococcus aureus [9]) | MIC (Streptococcus pneumoniae) | IC50 [10] | MIC (Enterococcus faecalis [11]) | MIC (Enterococcus faecalis [12]) | MIC (Escherichia coli [13]) | further results |
| --- | --- | --- | --- | --- | --- | --- | --- | --- | --- | --- | --- | --- | --- | --- | --- | --- | --- | --- | --- | --- |
| O=C1c2ccccc2C(=O)N1Cc1ccc(Cn2c(C3CCNCC3)nc3cc(Cl)c(Cl)cc32)cc1 | 3 µM (≈ 1.56 µg/mL) | 25 µM (≈ 13 µg/mL) | 6 µM (≈ 3.12 µg/mL) | 25 µM (≈ 13 µg/mL) | 50 µM (≈ 26 µg/mL) | 3 µM (≈ 1.56 µg/mL) | 3 µM (≈ 1.56 µg/mL) | 12 µM (≈ 6.23 µg/mL) | 6 µM (≈ 3.12 µg/mL) | 6 µM (≈ 3.12 µg/mL) | 12 µM (≈ 6.23 µg/mL) | 6 µM (≈ 3.12 µg/mL) | 6 µM (≈ 3.12 µg/mL) | 6 µM (≈ 3.12 µg/mL) | 6 µM (≈ 3.12 µg/mL) | > 100 µM | 6 µM (≈ 3.12 µg/mL) | 6 µM (≈ 3.12 µg/mL) | 6 µM (≈ 3.12 µg/mL) | – |
| Clc1cc2nc(C3CCNCC3)n(Cc3ccc(CNCCCn4ccnc4)cc3)c2cc1Cl | – | – | 12 µM (≈ 5.97 µg/mL) | – | – | 6 µM (≈ 2.98 µg/mL) | 6 µM (≈ 2.98 µg/mL) | – | 12 µM (≈ 5.97 µg/mL) | 12 µM (≈ 5.97 µg/mL) | – | – | 12 µM (≈ 5.97 µg/mL) | – | – | > 100 µM | 12 µM (≈ 5.97 µg/mL) | 6 µM (≈ 2.98 µg/mL) | – | MIC (Enterococcus faecalis [14]): 12 µM (≈ 5.97 µg/mL) |
| NC1CCN(Cc2ccc(Cn3c(C4CCNCC4)nc4cc(Cl)c(Cl)cc43)cc2)CC1 | 3 µM (≈ 1.42 µg/mL) | 25 µM (≈ 11.8 µg/mL) | 12 µM (≈ 5.67 µg/mL) | 25 µM (≈ 11.8 µg/mL) | 50 µM (≈ 23.6 µg/mL) | 12 µM (≈ 5.67 µg/mL) | 6 µM (≈ 2.83 µg/mL) | 12 µM (≈ 5.67 µg/mL) | 6 µM (≈ 2.83 µg/mL) | 12 µM (≈ 5.67 µg/mL) | 6 µM (≈ 2.83 µg/mL) | 12 µM (≈ 5.67 µg/mL) | 50 µM (≈ 23.6 µg/mL) | 6 µM (≈ 2.83 µg/mL) | 25 µM (≈ 11.8 µg/mL) | 60 µM | 12 µM (≈ 5.67 µg/mL) | 12 µM (≈ 5.67 µg/mL) | 50 µM (≈ 23.6 µg/mL) | – |
| CCCCCCNCc1ccc(Cn2c(C3CCNCC3)nc3cc(Cl)c(Cl)cc32)cc1 | 1 µM (≈ 0.473 µg/mL) | 6 µM (≈ 2.84 µg/mL) | 3 µM (≈ 1.42 µg/mL) | 12 µM (≈ 5.68 µg/mL) | 25 µM (≈ 11.8 µg/mL) | 3 µM (≈ 1.42 µg/mL) | 3 µM (≈ 1.42 µg/mL) | 25 µM (≈ 11.8 µg/mL) | 3 µM (≈ 1.42 µg/mL) | 3 µM (≈ 1.42 µg/mL) | 3 µM (≈ 1.42 µg/mL) | 3 µM (≈ 1.42 µg/mL) | 6 µM (≈ 2.84 µg/mL) | 3 µM (≈ 1.42 µg/mL) | 6 µM (≈ 2.84 µg/mL) | > 100 µM | 3 µM (≈ 1.42 µg/mL) | 3 µM (≈ 1.42 µg/mL) | 6 µM (≈ 2.84 µg/mL) | – |
| Clc1cc2nc(C3CCNCC3)n(Cc3ccc(CNC4CCNCC4)cc3)c2cc1Cl | 3 µM (≈ 1.42 µg/mL) | 12 µM (≈ 5.67 µg/mL) | 12 µM (≈ 5.67 µg/mL) | 25 µM (≈ 11.8 µg/mL) | – | 12 µM (≈ 5.67 µg/mL) | 12 µM (≈ 5.67 µg/mL) | 12 µM (≈ 5.67 µg/mL) | 6 µM (≈ 2.83 µg/mL) | 12 µM (≈ 5.67 µg/mL) | 6 µM (≈ 2.83 µg/mL) | 12 µM (≈ 5.67 µg/mL) | 12 µM (≈ 5.67 µg/mL) | 6 µM (≈ 2.83 µg/mL) | 12 µM (≈ 5.67 µg/mL) | > 100 µM | 12 µM (≈ 5.67 µg/mL) | 12 µM (≈ 5.67 µg/mL) | 12 µM (≈ 5.67 µg/mL) | MIC (Candida albicans [15]): 50 µM (≈ 23.6 µg/mL) |
| CCCCCNCc1ccc(Cn2c(C3CCNCC3)nc3cc(Cl)c(Cl)cc32)cc1 | 1 µM (≈ 0.459 µg/mL) | 6 µM (≈ 2.76 µg/mL) | 6 µM (≈ 2.76 µg/mL) | 25 µM (≈ 11.5 µg/mL) | 50 µM (≈ 23 µg/mL) | 3 µM (≈ 1.38 µg/mL) | 3 µM (≈ 1.38 µg/mL) | 25 µM (≈ 11.5 µg/mL) | 6 µM (≈ 2.76 µg/mL) | 6 µM (≈ 2.76 µg/mL) | 3 µM (≈ 1.38 µg/mL) | 6 µM (≈ 2.76 µg/mL) | 12 µM (≈ 5.51 µg/mL) | 6 µM (≈ 2.76 µg/mL) | 12 µM (≈ 5.51 µg/mL) | > 100 µM | 6 µM (≈ 2.76 µg/mL) | 6 µM (≈ 2.76 µg/mL) | 12 µM (≈ 5.51 µg/mL) | – |
| Clc1cc2nc(C3CCNCC3)n(Cc3ccc(CN4CCNCC4)cc3)c2cc1Cl | 3 µM (≈ 1.38 µg/mL) | 6 µM (≈ 2.75 µg/mL) | 12 µM (≈ 5.5 µg/mL) | 12 µM (≈ 5.5 µg/mL) | 50 µM (≈ 22.9 µg/mL) | 12 µM (≈ 5.5 µg/mL) | 6 µM (≈ 2.75 µg/mL) | 12 µM (≈ 5.5 µg/mL) | 6 µM (≈ 2.75 µg/mL) | 6 µM (≈ 2.75 µg/mL) | 6 µM (≈ 2.75 µg/mL) | 12 µM (≈ 5.5 µg/mL) | 12 µM (≈ 5.5 µg/mL) | 6 µM (≈ 2.75 µg/mL) | 12 µM (≈ 5.5 µg/mL) | > 100 µM | 6 µM (≈ 2.75 µg/mL) | 6 µM (≈ 2.75 µg/mL) | 12 µM (≈ 5.5 µg/mL) | – |

Continued by falling MIC (Enterococcus faecalis [1]), values first:

| MIC (Enterococcus hirae) | MIC (Klebsiella pneumoniae) | MIC (Enterococcus faecalis [1]) | MIC (Proteus vulgaris) | MIC (Candida albicans [2]) | MIC (Enterococcus faecalis [3]) | MIC (Enterococcus faecium [4]) | MIC (Pseudomonas aeruginosa) | MIC (Staphylococcus aureus [5]) | MIC (Enterococcus faecium [6]) | MIC (Streptococcus pyogenes) | MIC (Enterococcus faecalis [7]) | MIC (Escherichia coli [8]) | MIC (Staphylococcus aureus [9]) | MIC (Streptococcus pneumoniae) | IC50 [10] | MIC (Enterococcus faecalis [11]) | MIC (Enterococcus faecalis [12]) | MIC (Escherichia coli [13]) | SMILES | further results |
| --- | --- | --- | --- | --- | --- | --- | --- | --- | --- | --- | --- | --- | --- | --- | --- | --- | --- | --- | --- | --- |
| 6 µM (≈ 2.68 µg/mL) | 25 µM (≈ 11.2 µg/mL) | 25 µM (≈ 11.2 µg/mL) | – | > 100 µM | 12 µM (≈ 5.36 µg/mL) | 12 µM (≈ 5.36 µg/mL) | 25 µM (≈ 11.2 µg/mL) | 12 µM (≈ 5.36 µg/mL) | 25 µM (≈ 11.2 µg/mL) | 6 µM (≈ 2.68 µg/mL) | 12 µM (≈ 5.36 µg/mL) | 50 µM (≈ 22.3 µg/mL) | 12 µM (≈ 5.36 µg/mL) | 25 µM (≈ 11.2 µg/mL) | 20 µM | 25 µM (≈ 11.2 µg/mL) | 12 µM (≈ 5.36 µg/mL) | 50 µM (≈ 22.3 µg/mL) | NCCCNCc1ccc(Cn2c(C3CCNCC3)nc3cc(Cl)c(Cl)cc32)cc1 | – |
| 3 µM (≈ 1.42 µg/mL) | 12 µM (≈ 5.67 µg/mL) | 12 µM (≈ 5.67 µg/mL) | 25 µM (≈ 11.8 µg/mL) | > 100 µM | 12 µM (≈ 5.67 µg/mL) | 6 µM (≈ 2.83 µg/mL) | 25 µM (≈ 11.8 µg/mL) | 6 µM (≈ 2.83 µg/mL) | 12 µM (≈ 5.67 µg/mL) | 6 µM (≈ 2.83 µg/mL) | 6 µM (≈ 2.83 µg/mL) | 12 µM (≈ 5.67 µg/mL) | 6 µM (≈ 2.83 µg/mL) | 12 µM (≈ 5.67 µg/mL) | > 100 µM | 12 µM (≈ 5.67 µg/mL) | 12 µM (≈ 5.67 µg/mL) | 12 µM (≈ 5.67 µg/mL) | Clc1cc2nc(C3CCNCC3)n(Cc3ccc(CN4CCCNCC4)cc3)c2cc1Cl | – |
| 3 µM (≈ 1.3 µg/mL) | 12 µM (≈ 5.19 µg/mL) | 12 µM (≈ 5.19 µg/mL) | 25 µM (≈ 10.8 µg/mL) | > 100 µM | 6 µM (≈ 2.59 µg/mL) | 6 µM (≈ 2.59 µg/mL) | 12 µM (≈ 5.19 µg/mL) | 6 µM (≈ 2.59 µg/mL) | 12 µM (≈ 5.19 µg/mL) | 6 µM (≈ 2.59 µg/mL) | 12 µM (≈ 5.19 µg/mL) | 12 µM (≈ 5.19 µg/mL) | 6 µM (≈ 2.59 µg/mL) | 12 µM (≈ 5.19 µg/mL) | 12 µM | 12 µM (≈ 5.19 µg/mL) | 12 µM (≈ 5.19 µg/mL) | 12 µM (≈ 5.19 µg/mL) | NCCNCc1ccc(Cn2c(C3CCNCC3)nc3cc(Cl)c(Cl)cc32)cc1 | – |
